# Measurements taken from ChEMBL document CHEMBL2311397, “Design and synthesis of cyclopropylamide analogues of combretastatin-A4 as novel microtubule-stabilizing agents” (J Med Chem, 2013).
# Activity calls are given as the source filed them. No cut-off for these calls is given here.
# What was measured:
# [1] = Cytotoxicity against human QGY cells after 48 hrs by MTT assay; type: functional, cell-based; details: Homo sapiens, QGY, 48 h
# Summary of the method: (§1)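 Log-phase cells (40000–50000 cells/mL) grown in DMEM with 10% fetal calf serum (5% CO2, 37 °C) and exposed 48 h to five concentrations, 3–5 replicates. Read-out was MTT with absorbance at 570 nm; IC50 reported as mean ± SD of three independent experiments. Resistant A549 and HeLa sublines were made by stepwise paclitaxel selection; resistance index = IC50(resistant)/IC50(sensitive).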
# A549 [2] = test: Cell cycle arrest in human A549 cells assessed as accumulation at S phase at 1 uM after 24 hrs by propidium iodide staining-based flow cytometry (reference value: 9.12 %); type: functional
# SW480 = test: Cytotoxicity against human SW480 cells after 48 hrs by MTT assay; type: functional, cell-based; details: Homo sapiens, SW480, 48 h; summary of the method: as §1
# A549 [3] = test: Induction of apoptosis in human A549 cells assessed as early apoptotic cells at 1 uM after 24 hrs by annexin V-FITC/propidium iodide staining-based flow cytometry (reference value: 0.73 %); type: functional
# A549 [4] = test: Cell cycle arrest in human A549 cells assessed as accumulation at G2/M phase at 10 uM after 24 hrs by propidium iodide staining-based flow cytometry (reference value: 2.78 %); type: functional
# Tubulin (Homo sapiens) [5] = molecular target: T1, Tubulin (Homo sapiens) (UniProt P68371+Q9H4B7+P0DPH7+P68366+Q13509+Q71U36+P04350+Q3ZCM7+P07437+P68363+Q9BQE3+Q6PEY2+Q13885+Q9BVA1+Q9BUF5); test: Activation of tubulin (unknown origin) polymerization at 10 uM; type: protein-complex assay
# Summary of the method: (§2)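 Purified brain tubulin (kit), final 3.0 mg/mL, in 80.0 mM PIPES sesquisodium pH 6.9, 2.0 mM MgCl2, 0.5 mM EGTA, 1 mM GTP, 10.2% glycerol; components prewarmed to 37 °C, reaction started by adding tubulin. A340 read each minute for 1 h. Single-point % stimulation used 10 μM compound; EC50 from 3.75, 7.5, 15, 30, 60 μM.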
# HeLa [6] = test: Resistance index, ratio of IC50 for paclitaxel-resistant human HeLa cells to IC50 for paclitaxel-sensitive human HeLa cells; type: functional; summary of the method: as §1
# A549 [7] = test: Effect on chromosomal alteration in human A549 cells at 10 uM after 22 hrs by DAPI/FITC staining-based laser fluorescence confocal microscopic analysis; type: functional, cell-based
# Summary of the method: (§3)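 Confocal imaging of A549 cells exposed for 22 h to compound or vehicle (0.2% DMSO final), added at 70% confluency after overnight growth. Fixation followed by 0.5% Triton X-100 permeabilization and 10% goat serum blocking; tubulin stained with FITC anti-α-tubulin (1:100, 2 h, 37 °C), nuclei counterstained with DAPI. Wide-field images taken at 10–15 random slide locations.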
# A549 [8] = test: Induction of apoptosis in human A549 cells assessed as late apoptotic cells at 1 uM after 24 hrs by annexin V-FITC/propidium iodide staining-based flow cytometry (reference value: 1.02%); type: functional
# A549 [9] = test: Antitumor activity against human A549 cells xenografted in BALB/c nude mouse assessed as tumor growth inhibition at 500 mg/kg, ig measured on day 16; type: functional; details: A549, po, 384 h, route intragastric, read-out: TGI
# Summary of the method: (§4)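 Male BALB/c nude mice, 5 weeks old (18–20 g), implanted subcutaneously in the right armpit with A549 tumor fragments (3 mm3). On day 13, at 100–200 mm3, daily intragastric dosing began: 100 or 500 mg/kg test compound, or 30 mg/kg paclitaxel, in Tween-80 diluted with saline. Vehicle given ip. Tumor volume and body weight followed; n = 6; inhibition rate at day 16.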
# A549 [10] = test: Cell cycle arrest in human A549 cells assessed as accumulation at G2/M phase at 5 uM after 24 hrs by propidium iodide staining-based flow cytometry (reference value: 2.78 %); type: functional
# HeLa [11] = test: Cytotoxicity against paclitaxel-resistant human HeLa cells after 48 hrs by MTT assay; type: functional, cell-based; summary of the method: as §1
# A549 [12] = test: Cytotoxicity against paclitaxel-resistant human A549 cells after 48 hrs by MTT assay; type: functional, cell-based; details: A549, 48 h; summary of the method: as §1
# A549 [13] = test: Cell cycle arrest in human A549 cells assessed as accumulation at G2/M phase after 24 hrs by propidium iodide staining-based flow cytometry; type: functional
# A549 [14] = test: Induction of apoptosis in human A549 cells early apoptotic cells at 5 uM after 24 hrs by annexin V-FITC/propidium iodide staining-based flow cytometry (reference value: 0.73 %); type: functional
# K562 = test: Cytotoxicity against human K562 cells after 48 hrs by MTT assay; type: functional, cell-based; details: Homo sapiens, K562, 48 h; summary of the method: as §1
# A549 [15] = test: Induction of apoptosis in human A549 cells assessed as viable cells at 10 uM after 24 hrs by annexin V-FITC/propidium iodide staining-based flow cytometry (reference value: 94.08%); type: functional; details: A549, 24 h, read-out: Activity
# A549 [16] = test: Induction of apoptosis in human A549 cells assessed as necrotic cells at 1 uM after 24 hrs by annexin V-FITC/propidium iodide staining-based flow cytometry (reference value: 2.76%); type: functional
# A549 [17] = test: Induction of apoptosis in human A549 cells assessed as late apoptotic cells at 10 uM after 24 hrs by annexin V-FITC/propidium iodide staining-based flow cytometry (reference value: 1.02%); type: functional
# A549 [18] = test: Cell cycle arrest in human A549 cells assessed as accumulation at S phase at 0.1 uM after 24 hrs by propidium iodide staining-based flow cytometry (reference value: 9.12 %); type: functional
# A549 [19] = test: Antimitotic activity against human A549 cells assessed as cell mitotic arrest at 1 uM after 22 hrs by DAPI/FITC staining-based laser fluorescence confocal microscopic analysis (reference value: 1.1 %); type: functional
# A549 [20] = test: Induction of apoptosis in human A549 cells assessed as viable cells at 5 uM after 24 hrs by annexin V-FITC/propidium iodide staining-based flow cytometry (reference value: 94.08%); type: functional; details: A549, 24 h, read-out: Activity
# A549 [21] = test: Induction of apoptosis in human A549 cells assessed as late apoptotic cells at 5 uM after 24 hrs by annexin V-FITC/propidium iodide staining-based flow cytometry (reference value: 1.02%); type: functional
# A549 [22] = test: Effect on microtubule dynamics in human A549 cells at 5 to 10 uM after 22 hrs by DAPI/FITC staining-based laser fluorescence confocal microscopic analysis; type: functional, cell-based; summary of the method: as §3
# A549 [23] = test: Induction of apoptosis in human A549 cells early apoptotic cells at 10 uM after 24 hrs by annexin V-FITC/propidium iodide staining-based flow cytometry (reference value: 0.73 %); type: functional
# Tubulin (Homo sapiens) [24] = molecular target: T1, Tubulin (Homo sapiens); test: (§5) Activation of tubulin (unknown origin) polymerization; type: protein-complex assay; summary of the method: as §2
# Tubulin = test: as §5; type: protein-complex assay, Homo sapiens; summary of the method: as §2
# A549 [25] = test: Antitumor activity against human A549 cells xenografted in BALB/c nude mouse assessed as tumor growth inhibition at 100 mg/kg, ig measured on day 16; type: functional; details: A549, po, 384 h, route intragastric, read-out: TGI; summary of the method: as §4
# A549 [26] = test: Cell cycle arrest in human A549 cells assessed as accumulation at G1 phase at 0.1 uM after 24 hrs by propidium iodide staining-based flow cytometry (reference value: 87.56 %); type: functional
# A549 [27] = test: Antimitotic activity against human A549 cells assessed as cell mitotic arrest at 10 uM after 22 hrs by DAPI/FITC staining-based laser fluorescence confocal microscopic analysis (reference value: 1.1 %); type: functional
structure (smiles),measurement,setting,value
COc1cc([C@@H]2C[C@]2(CO)C(=O)Nc2ccccc2Cl)cc(OC)c1OC,IC50,[1],15.7 µM
same,Activity,A549 [2],9.96%
same,IC50,SW480,13.2 µM
same,Activity,A549 [3],15.57%
same,Activity,A549 [4],79.92%
same,Activity,Tubulin (Homo sapiens) [5],24.3%
same,Ratio IC50,HeLa [6],1.3
same,Activity,A549 [7],Active
same,Activity,A549 [8],2.82%
same,inhibition in vivo at 500 mg/kg,A549 [9],55.9%
same,Activity,A549 [10],60.85%
same,IC50,HeLa [11],10.7 µM
same,IC50,A549 [12],5.3 µM
same,Activity,A549 [13],Dose-dependent effect
same,Activity,A549 [14],37.4%
same,IC50,K562,16.9 µM
same,viability at 10 µM,A549 [15],40.9%
same,Activity,A549 [16],1.46%
same,Activity,A549 [17],2.99%
same,Activity,A549 [18],9.54%
same,Activity,A549 [19],37.4%
same,viability at 5 µM,A549 [20],59%
same,Activity,A549 [21],1.36%
same,Activity,A549 [22],Active
same,Activity,A549 [23],55.23%
same,Activity,Tubulin (Homo sapiens) [24],Dose-dependent effect
same,EC50,Tubulin,19.7 µM
same,inhibition in vivo at 100 mg/kg,A549 [25],44.6%
same,Activity,A549 [26],78.7%
same,Activity,A549 [27],78.8%
